From ChEMBL document CHEMBL1255572, “Novel pyrimidines as acid pump antagonists (APAs)” (Bioorg Med Chem Lett, 2010)
Structures can show the parent of a compound that is named as a salt.

test: Inhibition of H+/K+/ATPase
Summary of the method: (§1)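 Ion-leaky membrane vesicles enriched in H+/K+-ATPase prepared from pig stomach. Lyophilized vesicles in 5 mM Pipes/Tris pH 6.1 preincubated 5 min with compound at various concentrations. K+-containing or K+-free buffer then added, ATP substrate added, and incubated 30 min at 37 °C. Colorimetric reagent stopped the reaction and Pi was read at 620 nm. K+-stimulated activity is the difference between with and without K+. IC50 by Litchfield–Wilcoxon.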

SMILES	IC50 [µM]
COc1ccc2c(c1)CCN(c1nc(Cc3ccc(F)cc3)nc(C)c1C)C2C (centres undefined)	0.17
Cc1cccc2c1C(C)N(c1nc(Cc3ccc(F)cc3)nc(C)c1C)CC2 (centres undefined)	0.7
Cc1ccc2c(c1)CCN(c1nc(C3(c4ccc(F)cc4)CC3)nc(C)c1C)C2C (centres undefined)	1.29
Cc1nc(Cc2ccc(F)cc2)nc(N2CCc3ccc(Cl)cc3C2C)c1C (centres undefined)	1.63
Cc1nc(Cc2ccc(F)cc2)nc(N2CCc3ccc(F)cc3C2C)c1C (centres undefined)	1.24
COc1ccc2c(c1)C(C)N(c1nc(C(=O)c3ccc(F)cc3)nc(C)c1C)CC2 (centres undefined)	1.12
COc1ccc2c(c1)C(C)N(c1nc(Cc3ccc(F)cc3)nc(C)c1C)CC2 (centres undefined)	0.052
Cc1ccc2c(c1)CCN(c1nc(C(C)(C)c3ccc(F)cc3)nc(C)c1C)C2C (centres undefined)	1.76
Cc1ccc2c(c1)CCN(c1nc(C(O)c3ccc(F)cc3)nc(C)c1C)C2C (centres undefined)	1.51
Cc1ccc2c(c1)CCN(c1nc(Cc3ccc(F)cc3)nc(C)c1C)C2C (centres undefined)	0.23
Cc1nc(Cc2ccc(F)cc2)nc(N2CCc3cc(Cl)ccc3C2C)c1C (centres undefined)	0.94
Cc1ccc2c(c1)C(C)N(c1nc(Cc3ccc(F)cc3)nc(C)c1C)CC2 (centres undefined)	0.3
Cc1ccc2c(c1)CCN(c1nc(C(=O)c3ccc(F)cc3)nc(C)c1C)C2C (centres undefined)	1.91
Cc1nc(Cc2ccc(F)cc2)nc(N2CCc3c(Cl)cccc3C2C)c1C (centres undefined)	1.99
Cc1nc(Cc2ccc(F)cc2)nc(N2CC(C)c3ccccc3C2C)c1C (centres undefined)	0.61
Cc1nc(Nc2ccc(F)cc2)nc(N2CCc3ccccc3C2C)c1C (centres undefined) [REVAPRAZAN HYDROCHLORIDE]	0.35
Cc1ccc2c(c1)CCN(c1nc(C(F)c3ccc(F)cc3)nc(C)c1C)C2C (centres undefined)	1.13

test: Inhibition of H+/K+/ATPase at 4 uM; summary of the method: as §1

SMILES	inhibition [%]
COc1ccc2c(c1)C(C)N(c1nc(C3(c4ccc(F)cc4)CC3)nc(C)c1C)CC2 (centres undefined)	1.4
COc1ccc2c(c1)C(C)N(c1nc(C(C)(C)c3ccc(F)cc3)nc(C)c1C)CC2 (centres undefined)	34.2
